Compounds with a hit are over-represented: about 2.5% of the library has one in this group of screens.
NR2E3 ag-1: agonists of human NR2E3 nuclear receptor. inhibition of corepressor binding, % at 3.98 µM. actives 0.35% (n = 360,000). CHO-S Gal4-NCOR/VP16-NR2E3 two-hybrid, luciferase. AID 602229;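 active means inhibition above the mean of all tested compounds plus 3 SD, cut at about 70% in these data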;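 further: higher means lower luciferase signal from less NR2E3 corepressor binding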
Target sequence (Q9Y5X4 whole entry, looked up, the tested form may be a part): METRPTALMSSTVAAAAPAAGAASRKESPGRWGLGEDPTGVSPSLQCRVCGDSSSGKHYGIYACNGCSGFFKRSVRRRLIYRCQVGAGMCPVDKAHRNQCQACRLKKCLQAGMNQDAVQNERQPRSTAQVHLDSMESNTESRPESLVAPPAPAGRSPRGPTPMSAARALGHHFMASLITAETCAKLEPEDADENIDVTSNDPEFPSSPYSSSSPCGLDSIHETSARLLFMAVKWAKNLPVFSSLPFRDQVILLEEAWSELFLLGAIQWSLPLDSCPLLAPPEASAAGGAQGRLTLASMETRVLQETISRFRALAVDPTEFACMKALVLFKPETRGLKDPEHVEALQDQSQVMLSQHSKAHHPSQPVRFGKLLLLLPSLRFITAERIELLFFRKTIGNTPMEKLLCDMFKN
NadD inh: NadD (S. aureus) enzyme inhibition | inhibition, % at 20 µM | AID 602399 | actives 0.78% (n = 360,000) | purified NadD enzyme, colorimetric absorbance read-out; in the data active means inhibition above about 26%
bovine MsrA act: bovine methionine sulfoxide reductase A activation; activation, % at 10.6 µM; AID 602163; actives 0.3% (n = 360,000); purified bovine MsrA, absorbance read-out; in the data active means activation above about 7.5%
GalR3 antag: human GalR3 antagonism | O60755 | actives 0.44% (n = 360,000) | inhibition, % at 3 µM | HEK293 GalR3-CNG cAMP membrane potential fluorescence; galR3 body fused to GalR1 C-terminus;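 active means inhibition above the screen-wide average plus 3 SD, cut at about 13% in these data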;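 further: forskolin and galanin both at EC90 stimulate the cells; cAMP rise reported by CNG channel membrane potential dye signal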
NR2E3 ag-2: activates human photoreceptor nuclear receptor NR2E3. actives 0.12% (n = 320,000). inhibition of corepressor binding, % at 4.78 µM. GST-NR2E3/biotin-RetCOR TR-FRET, 1536-well;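 active means percent inhibition above the cutoff of mean plus 3 SD of all tested compounds, set per screening campaign, cut at about 20% in these data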
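Format: 1536-well format; test system: GST-NR2E3 and biotin-RetCOR proteins; read-out basis: percent inhibition of TR-FRET ratio; timing: 5 h incubation at 4 °C; detection: time-resolved FRET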
MsrA inh: inhibits bovine methionine sulfoxide reductase A | purified bovine MsrA, absorbance read-out | inhibition, % at 15.5 µM | actives 0.75% (n = 360,000) | AID 651718
MsrA conf: bovine MsrA inhibition, confirmed | shares compounds with MsrA inh | purified bovine MsrA, absorbance read-out | inhibition, % at 15.5 µM | actives 41% (n = 2,300) | AID 651822;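 further: coupled to thioredoxin reductase with NADPH and selenocystamine and DMSO as substrate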
GalR3 antag conf: confirmation of human galanin receptor 3 antagonists | HEK293 GalR3 CNG cAMP biosensor, membrane potential fluorescence; galR3 fused to GalR1 carboxy tail; challenged with forskolin and galanin at EC90 | inhibition, % at 3 µM | shares compounds with GalR3 antag | actives 59% (n = 1,600);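 active means inhibition above the primary screen's cutoff, the mean inhibition of all screened compounds plus 3 SD, cut at about 13% in these data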
HEK-CNG parental: parental cell agonism counter-screen for GalR3 antagonists; shares compounds with GalR3 antag; HEK293-CNG parental cells, cAMP membrane potential fluorescence; normalised: DMSO wells 0%, forskolin wells 100%; activation, % at 3 µM; actives 10% (n = 1,600); AID 652268; in the data active means activation above about 1.3%
Hits are given with their value; – = inactive; · = no result shown. Unless noted, no stated cut-off is given here; in the data, active means inhibition above about 4.5%; inactive means the rest.

SMILES	NR2E3 ag-1	NadD inh	bovine MsrA act	GalR3 antag	NR2E3 ag-2	MsrA inh	GalR3 antag conf	HEK-CNG parental	others
CCOC(=O)CC(N)c1ccc(OC)cc1 (stereo not given)	–	–	–	14	–	–	13	–
Cc1cc(=O)oc2c(O)c(O)ccc12	–	–	–	·	·	–	·	·
CC1CCN(C(=O)c2cc(Cl)nc3ccccc23)CC1	–	–	–	–	–	–	·	·
COc1cc2c(cc1OC)-c1cc(Nc3ccccc3)nc(=O)n1CC2	–	–	–	44	–	5.1	57	–	MsrA conf=–
CC1CCCCN1CCCNC(=O)CN1C(=O)c2cccnc2Oc2ccc(Cl)cc21 (stereo not given)	–	–	–	14	–	–	19	–
COc1ccccc1C1CC(c2ccc(Br)cc2)=NN1C(=O)c1cccnc1 (stereo not given)	–	–	–	–	–	–	·	·
CN(C)/C=C1\N=C(c2ccc(Cl)cc2Cl)OC1=O	–	–	–	–	–	–	·	·
COCCN(Cc1cccs1)S(=O)(=O)c1ccc(-c2ccc(=O)[nH]n2)s1	–	–	–	26	–	–	28	–
COc1ccccc1CNC(=O)C1CC(c2ccccc2[N+](=O)[O-])=NO1 (stereo not given)	–	–	–	·	–	–	–	–
CCN(CC)S(=O)(=O)c1ccc(N2CCOCC2)c(NC(=O)COc2ccccc2)c1	–	–	–	·	–	–	13	–
Nc1cnn(C2OC(CO)C(O)C2O)c(=O)n1 (stereo not given)	–	–	–	21	–	–	–	–
NC(=NCCCCCCN=C(N)/N=C(\N)Nc1ccc(Cl)cc1)/N=C(\N)Nc1ccc(Cl)cc1	–	–	–	–	–	–	·	·
CCOC(=O)CCN(c1ccccc1)S(=O)(=O)c1ccc(-c2ccc(=O)[nH]n2)s1	–	–	–	33	–	–	57	–
CN(C)S(=O)(=O)c1ccc(C(=O)Nc2nc(-c3cc4ccccc4o3)cs2)cc1	–	–	–	93	–	–	103	–
COc1ccc(CCn2c(=N)c(S(=O)(=O)c3ccccc3)cc3c(=O)n4ccccc4nc32)cc1	–	–	–	–	–	–	·	·
COCc1cc(=O)n2[nH]cc(-c3ccccc3)c2n1	–	–	–	–	–	–	·	·
COc1ccc(NS(=O)(=O)c2cc([N+](=O)[O-])ccc2N/N=C\c2c(C)[nH]c3ccccc23)cc1	–	–	–	–	–	–	·	·
CCc1onc(C)c1C(=O)Nc1ccc2c(c1)OCO2	–	–	–	·	–	–	–	–
O=C(NCc1ccccn1)c1ccccc1OCc1ccc(F)cc1	–	–	–	–	–	–	·	·
CC(C)(C)NC(=O)C(=O)NNC(=O)c1cccc(Br)c1	–	–	–	–	–	–	·	·
Cc1ccc(OCCCCn2cnc3ccccc32)cc1	–	–	–	–	–	–	·	·
CCCCN(Cc1cccs1)S(=O)(=O)c1ccc(-c2ccc(=O)[nH]n2)s1	–	–	–	22	–	–	24	–
COc1ccc(Nc2cc3n(c(=O)n2)CCc2cc(OC)c(OC)cc2-3)c(C)c1	–	–	–	40	–	4.9	72	–	MsrA conf=–
CCn1c2ccccc2c2cc(C3C(C#N)=C(N)Oc4n[nH]c(COC)c43)ccc21 (stereo not given)	–	–	–	41	–	–	26	–
O=C1/C(=C/c2ccccc2)CCCc2ccccc21	–	–	–	–	–	–	·	·
SMILES	NR2E3 ag-1	NadD inh	bovine MsrA act	GalR3 antag	NR2E3 ag-2	MsrA inh	GalR3 antag conf	HEK-CNG parental	others
COc1cc2c(cc1OC)-c1cc(N3CCCCCC3)nc(=O)n1CC2	–	–	–	50	–	–	14	–
COc1ccc(/C=C/C2=NNC(=O)CC2)cc1	–	–	–	15	–	5.5	–	–	MsrA conf=4.7
C/C(=N/NS(=O)(=O)c1ccc(C(C)C)cc1)c1ccncc1	–	–	–	–	·	–	·	·
COc1ccccc1NC(=O)CSc1nc(N)c(-c2ccccc2)c(=O)[nH]1	–	–	–	46	–	–	38	–
CN(C(=O)COC(=O)CSCc1cccc(Cl)c1)c1c(N)n(Cc2ccccc2)c(=O)[nH]c1=O	–	–	–	–	–	–	·	·
CC(=O)c1c(C)[nH]c(C(=O)OCC(=O)Nc2cc(Cl)ccc2[N+](=O)[O-])c1C	–	–	–	93	–	–	50	–
O=C(c1cccs1)N1C[C@@H](O)[C@H](n2cc(C3CC3)nn2)C[C@@H]1c1ccccc1	–	–	–	–	·	–	·	·
O=C(O)/C=C/C(=O)Nc1ccc(Cl)c(C(=O)O)c1	–	–	–	–	–	–	·	·
CCOc1ccc2oc(C(=O)NNC(=O)c3ccccc3O)c(C)c2c1	–	–	–	–	–	–	·	·
C[C@H]1CN=C2N(CCNC(=O)CCC3CCCCC3)[C@H](Cc3ccc(O)cc3)CN21	–	–	–	17	–	–	–	–
Cc1cc(C)cc(NC(=O)c2ccc(CN3CCc4ccccc4C3)cc2)c1	–	–	–	–	–	–	·	·
CCOc1ccc2[nH]c(=O)c(CN(Cc3ccco3)C(CC)c3nnnn3Cc3ccccc3)cc2c1 (stereo not given)	–	–	–	24	–	–	–	–
COc1cc2c(cc1OC)-c1cc(Nc3ccccc3Br)nc(=O)n1CC2	–	–	–	49	–	7.5	61	–	MsrA conf=–
CCOC(=O)C1CCN(C(=O)CCn2c(=O)[nH]c3ccsc3c2=O)CC1	–	–	–	–	–	–	·	·
Cc1cc(C)nc(NS(=O)(=O)c2ccc(NC(=O)CN3C(=O)C4CC=CCC4C3=O)cc2)n1 (stereo not given)	–	–	–	–	–	–	·	·
COc1ccc(Nc2cc3n(c(=O)n2)CCc2cc(OC)c(OC)cc2-3)cc1	–	–	–	21	–	5.5	59	–	MsrA conf=–
Cc1ccc(NC(=O)c2ccc(CN3CCc4ccccc4C3)cc2)cc1	–	–	–	27	–	–	104	–
Cc1ccc(NC(=O)Nn2cnnc2)cc1Cl	–	–	–	–	–	–	·	·
Cc1ccccc1-c1cc(C(=O)O)nn1CC1CC(c2cccc([N+](=O)[O-])c2)=NO1 (stereo not given)	–	–	–	18	–	–	–	–
O=C1C=C(c2cc3ccccc3o2)C[C@@H](c2ccc(F)cc2)C1	–	–	–	–	–	–	·	·
CCN(CC)S(=O)(=O)c1cccc(C(=O)OCC(=O)NCc2ccccc2OC)c1	–	–	–	–	–	–	·	·
CCOC(=O)CN1C(=O)S/C(=C/c2ccc(O)c([N+](=O)[O-])c2)C1=O	–	–	–	–	–	–	·	·
